# From ChEMBL document CHEMBL3351639, “Fluorinated analogues of marsanidine, a highly α2-AR/imidazoline I1 binding site-selective hypotensive agent. Synthesis and biological activities” (Eur J Med Chem, 2014)
# Legend:
# [1] = target: T1, Adrenergic receptor alpha-1 (Rattus norvegicus, UniProt P15823+P23944+P43140); experiment: Displacement of [3H]prazosin from alpha1-adrenoceptor in Sprague-Dawley rat brain membranes after 45 mins by liquid scintillation counting; assay type: cell membranes, Membrane
# T1 sequence (P15823 whole entry): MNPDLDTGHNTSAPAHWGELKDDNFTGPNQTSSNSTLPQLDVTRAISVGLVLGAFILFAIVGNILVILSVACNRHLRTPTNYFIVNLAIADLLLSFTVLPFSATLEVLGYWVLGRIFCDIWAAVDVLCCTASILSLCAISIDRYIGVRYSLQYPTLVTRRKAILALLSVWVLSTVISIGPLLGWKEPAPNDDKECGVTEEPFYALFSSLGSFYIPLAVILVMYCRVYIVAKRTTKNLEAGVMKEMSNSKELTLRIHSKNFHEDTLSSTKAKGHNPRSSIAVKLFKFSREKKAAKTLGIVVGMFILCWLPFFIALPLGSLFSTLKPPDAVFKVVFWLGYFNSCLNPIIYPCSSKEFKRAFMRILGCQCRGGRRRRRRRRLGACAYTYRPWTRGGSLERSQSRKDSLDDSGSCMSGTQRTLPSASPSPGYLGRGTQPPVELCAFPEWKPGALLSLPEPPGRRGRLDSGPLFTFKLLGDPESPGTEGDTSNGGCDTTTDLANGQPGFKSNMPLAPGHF
# T1 sequence (P23944 whole entry): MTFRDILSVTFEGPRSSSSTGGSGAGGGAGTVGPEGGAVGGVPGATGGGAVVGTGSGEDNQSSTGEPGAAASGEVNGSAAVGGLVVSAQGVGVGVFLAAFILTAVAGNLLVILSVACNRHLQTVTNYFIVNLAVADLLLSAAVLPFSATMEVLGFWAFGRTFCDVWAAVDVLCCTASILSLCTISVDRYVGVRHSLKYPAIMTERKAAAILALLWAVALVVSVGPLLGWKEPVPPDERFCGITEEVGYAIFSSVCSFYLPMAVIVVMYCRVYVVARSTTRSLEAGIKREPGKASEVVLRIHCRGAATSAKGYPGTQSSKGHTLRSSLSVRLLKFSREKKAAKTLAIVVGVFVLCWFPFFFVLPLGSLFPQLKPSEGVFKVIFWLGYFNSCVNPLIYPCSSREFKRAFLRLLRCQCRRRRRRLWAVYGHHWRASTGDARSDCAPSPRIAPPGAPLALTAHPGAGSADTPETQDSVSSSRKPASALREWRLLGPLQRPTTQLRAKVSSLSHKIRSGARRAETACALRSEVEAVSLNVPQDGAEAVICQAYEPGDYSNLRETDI
# T1 sequence (P43140 whole entry): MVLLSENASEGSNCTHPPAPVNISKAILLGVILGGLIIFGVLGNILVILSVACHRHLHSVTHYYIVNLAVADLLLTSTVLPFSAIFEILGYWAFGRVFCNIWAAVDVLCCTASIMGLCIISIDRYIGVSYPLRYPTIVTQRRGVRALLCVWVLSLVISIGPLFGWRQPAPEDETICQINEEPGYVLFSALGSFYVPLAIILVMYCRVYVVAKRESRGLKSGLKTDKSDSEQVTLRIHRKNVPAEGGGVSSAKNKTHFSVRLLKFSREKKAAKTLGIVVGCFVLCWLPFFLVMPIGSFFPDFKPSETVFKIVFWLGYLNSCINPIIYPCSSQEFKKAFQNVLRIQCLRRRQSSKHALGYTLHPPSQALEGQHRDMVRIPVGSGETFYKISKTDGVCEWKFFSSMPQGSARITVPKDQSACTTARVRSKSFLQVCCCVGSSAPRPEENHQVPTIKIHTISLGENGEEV
# In short: (§1)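 Crude P2 membranes from brains of male Sprague-Dawley rats (250–280 g), 0.2–0.3 mg protein. Radioligand 1 nM [3H]RX821002 (α2) or [3H]prazosin (α1); 11 concentrations of compound, 0.1 nM–100 µM. Non-specific binding: 10 µM rauwolscine (α2) or 10 µM phenylephrine (α1). Triplicate incubation, RT, 45 min. PEI-soaked glass-fibre filtration, then scintillation counting. Ki by Cheng-Prusoff; 3–4 experiments, or one for low-affinity compounds.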
# [2] = target: T2, Adrenergic receptor alpha-2 (Rattus norvegicus, UniProt P22086+P19328+P22909); experiment: Displacement of [3H]RX821002 from alpha2-adrenoceptor in Sprague-Dawley rat brain membranes after 45 mins by liquid scintillation counting; assay type: cell membranes, Membrane; in short: as §1
# T2 sequence (P22086 whole entry): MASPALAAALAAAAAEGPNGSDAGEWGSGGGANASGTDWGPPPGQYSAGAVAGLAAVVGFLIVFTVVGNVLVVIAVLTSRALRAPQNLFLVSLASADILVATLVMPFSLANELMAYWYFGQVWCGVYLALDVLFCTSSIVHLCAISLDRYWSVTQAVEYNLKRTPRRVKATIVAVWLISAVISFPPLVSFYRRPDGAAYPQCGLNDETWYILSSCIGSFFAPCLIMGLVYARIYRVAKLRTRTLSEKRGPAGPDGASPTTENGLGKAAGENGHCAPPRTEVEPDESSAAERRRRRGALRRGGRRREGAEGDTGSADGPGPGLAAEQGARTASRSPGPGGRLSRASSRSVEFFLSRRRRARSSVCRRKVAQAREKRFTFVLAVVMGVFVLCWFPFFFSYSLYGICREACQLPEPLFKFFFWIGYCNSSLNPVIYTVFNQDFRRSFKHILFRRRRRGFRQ
# T2 sequence (P19328 whole entry): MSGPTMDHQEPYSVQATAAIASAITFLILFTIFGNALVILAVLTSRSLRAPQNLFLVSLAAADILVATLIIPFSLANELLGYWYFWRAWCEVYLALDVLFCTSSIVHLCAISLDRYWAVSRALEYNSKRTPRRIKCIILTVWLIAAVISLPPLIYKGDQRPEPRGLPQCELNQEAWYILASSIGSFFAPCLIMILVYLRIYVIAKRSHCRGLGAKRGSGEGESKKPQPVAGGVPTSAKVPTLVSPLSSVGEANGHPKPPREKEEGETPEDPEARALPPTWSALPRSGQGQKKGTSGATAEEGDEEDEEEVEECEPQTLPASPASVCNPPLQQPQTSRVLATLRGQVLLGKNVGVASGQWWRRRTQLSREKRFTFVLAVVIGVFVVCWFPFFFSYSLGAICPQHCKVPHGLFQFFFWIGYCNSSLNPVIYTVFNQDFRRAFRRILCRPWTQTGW
# T2 sequence (P22909 whole entry): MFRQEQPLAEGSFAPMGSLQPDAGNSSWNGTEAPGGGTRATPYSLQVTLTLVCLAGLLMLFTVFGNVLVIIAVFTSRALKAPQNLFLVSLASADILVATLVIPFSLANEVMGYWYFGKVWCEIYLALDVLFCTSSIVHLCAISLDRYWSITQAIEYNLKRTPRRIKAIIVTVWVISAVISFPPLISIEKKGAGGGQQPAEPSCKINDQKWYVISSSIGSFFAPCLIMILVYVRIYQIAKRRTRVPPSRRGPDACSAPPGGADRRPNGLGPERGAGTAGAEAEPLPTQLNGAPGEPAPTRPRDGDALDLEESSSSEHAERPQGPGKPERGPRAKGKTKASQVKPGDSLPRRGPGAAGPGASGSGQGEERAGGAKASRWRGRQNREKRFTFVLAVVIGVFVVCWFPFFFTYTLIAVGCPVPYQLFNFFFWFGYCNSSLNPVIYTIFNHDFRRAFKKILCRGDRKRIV
# [3] = Displacement of […] from imidazoline I2 receptor in Sprague-Dawley rat kidney membranes after 45 mins by liquid scintillation counting; assay type: cell membranes, Membrane
# Nischarin = Nischarin (Rattus norvegicus, UniProt Q4G017); experiment: Displacement of […] from imidazoline I1 receptor in Sprague-Dawley rat kidney membranes after 45 mins by liquid scintillation counting; assay type: cell membranes, Membrane
# Nischarin, sequence (Q4G017 whole entry): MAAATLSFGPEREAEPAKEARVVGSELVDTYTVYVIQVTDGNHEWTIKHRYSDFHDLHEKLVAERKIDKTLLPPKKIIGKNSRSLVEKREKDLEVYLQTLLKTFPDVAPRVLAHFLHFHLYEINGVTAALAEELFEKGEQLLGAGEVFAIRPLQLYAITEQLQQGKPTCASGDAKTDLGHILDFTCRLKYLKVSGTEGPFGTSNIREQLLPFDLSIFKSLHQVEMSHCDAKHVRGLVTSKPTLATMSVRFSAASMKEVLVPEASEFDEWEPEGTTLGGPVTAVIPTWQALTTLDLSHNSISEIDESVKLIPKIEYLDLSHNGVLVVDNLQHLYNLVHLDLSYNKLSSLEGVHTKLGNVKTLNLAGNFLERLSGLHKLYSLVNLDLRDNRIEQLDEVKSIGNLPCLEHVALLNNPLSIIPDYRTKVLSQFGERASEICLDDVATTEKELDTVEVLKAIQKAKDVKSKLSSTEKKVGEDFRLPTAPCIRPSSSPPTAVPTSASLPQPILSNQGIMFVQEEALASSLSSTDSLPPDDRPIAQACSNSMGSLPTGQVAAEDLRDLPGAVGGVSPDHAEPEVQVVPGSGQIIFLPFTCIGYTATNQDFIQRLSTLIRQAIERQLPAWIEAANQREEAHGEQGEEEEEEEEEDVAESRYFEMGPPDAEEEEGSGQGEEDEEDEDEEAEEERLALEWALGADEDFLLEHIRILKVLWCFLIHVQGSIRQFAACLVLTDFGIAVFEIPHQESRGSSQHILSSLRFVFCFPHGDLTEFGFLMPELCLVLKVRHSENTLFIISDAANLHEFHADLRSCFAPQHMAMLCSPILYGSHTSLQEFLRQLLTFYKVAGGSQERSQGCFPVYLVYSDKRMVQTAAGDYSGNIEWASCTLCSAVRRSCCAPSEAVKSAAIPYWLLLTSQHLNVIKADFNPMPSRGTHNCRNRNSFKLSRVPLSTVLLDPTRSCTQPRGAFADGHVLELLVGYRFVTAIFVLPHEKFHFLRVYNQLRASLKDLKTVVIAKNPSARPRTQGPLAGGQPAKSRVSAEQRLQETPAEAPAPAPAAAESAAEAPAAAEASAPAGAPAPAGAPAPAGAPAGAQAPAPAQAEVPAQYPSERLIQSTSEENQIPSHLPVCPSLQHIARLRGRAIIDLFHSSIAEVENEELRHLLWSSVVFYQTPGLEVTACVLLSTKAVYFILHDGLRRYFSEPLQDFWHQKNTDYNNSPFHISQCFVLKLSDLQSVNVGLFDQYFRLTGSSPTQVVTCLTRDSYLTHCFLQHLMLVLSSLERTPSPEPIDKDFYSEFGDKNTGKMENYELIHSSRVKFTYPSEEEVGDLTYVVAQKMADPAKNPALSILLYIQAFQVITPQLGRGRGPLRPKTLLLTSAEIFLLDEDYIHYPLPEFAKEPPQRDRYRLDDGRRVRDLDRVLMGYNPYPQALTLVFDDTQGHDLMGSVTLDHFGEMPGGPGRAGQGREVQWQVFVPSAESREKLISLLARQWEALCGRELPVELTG
# [4] = target: T3, Alpha-2B adrenergic receptor (Homo sapiens, UniProt P18089); experiment: Displacement of [3H]RS-79948-197 from human alpha2B adrenoceptor expressed in CHO-K1 cells after 45 mins by liquid scintillation counting; assay type: cell-based
# T3 sequence (P18089 whole entry): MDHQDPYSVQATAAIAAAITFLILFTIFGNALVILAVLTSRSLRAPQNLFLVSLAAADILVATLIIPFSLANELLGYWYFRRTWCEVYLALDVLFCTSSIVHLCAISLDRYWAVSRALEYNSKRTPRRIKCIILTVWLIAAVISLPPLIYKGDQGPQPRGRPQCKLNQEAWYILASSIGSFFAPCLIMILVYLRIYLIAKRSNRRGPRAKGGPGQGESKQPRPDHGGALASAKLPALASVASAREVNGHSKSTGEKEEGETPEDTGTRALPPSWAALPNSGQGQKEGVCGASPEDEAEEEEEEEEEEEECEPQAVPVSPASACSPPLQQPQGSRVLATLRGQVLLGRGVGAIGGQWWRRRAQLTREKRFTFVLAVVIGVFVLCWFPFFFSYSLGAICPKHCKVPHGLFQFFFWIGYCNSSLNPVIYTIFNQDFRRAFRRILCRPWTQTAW
# In short: (§2)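 Membranes from CHO-K1 cells stably expressing each human α2-AR subtype (6–10 µg protein). Used 0.2 nM [3H]RS-79948-197 and 8 serial dilutions of competitor in 50 mM potassium phosphate, pH 7.4. Non-specific binding defined with 100 µM oxymetazoline. Filtration, then scintillation counting. Run in duplicate, at least 3 repeats. One-site nonlinear fit; IC50 converted to Ki by Cheng-Prusoff.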
# [5] = target: T4, Alpha-2A adrenergic receptor (Homo sapiens, UniProt P08913); experiment: Displacement of [3H]RS-79948-197 from human alpha2A adrenoceptor expressed in CHO-K1 cells after 45 mins by liquid scintillation counting; assay type: cell-based; in short: as §2
# T4 sequence (P08913 whole entry): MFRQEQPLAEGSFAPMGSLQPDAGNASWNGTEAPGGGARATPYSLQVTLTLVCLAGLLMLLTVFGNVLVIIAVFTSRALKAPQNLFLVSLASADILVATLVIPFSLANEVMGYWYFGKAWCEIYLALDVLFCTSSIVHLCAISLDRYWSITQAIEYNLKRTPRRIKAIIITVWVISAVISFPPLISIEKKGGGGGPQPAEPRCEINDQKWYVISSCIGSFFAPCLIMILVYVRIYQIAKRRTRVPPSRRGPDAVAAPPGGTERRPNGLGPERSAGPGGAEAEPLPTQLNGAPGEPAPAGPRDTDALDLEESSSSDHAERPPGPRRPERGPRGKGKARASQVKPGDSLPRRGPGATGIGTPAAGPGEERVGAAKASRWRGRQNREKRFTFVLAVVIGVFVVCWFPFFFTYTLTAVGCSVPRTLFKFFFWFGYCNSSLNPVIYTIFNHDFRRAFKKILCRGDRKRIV
# [6] = target: T5, Alpha-2C adrenergic receptor (Homo sapiens, UniProt P18825); experiment: Displacement of [3H]RS-79948-197 from human alpha2C adrenoceptor expressed in CHO-K1 cells after 45 mins by liquid scintillation counting; assay type: cell-based; in short: as §2
# T5 sequence (P18825 whole entry): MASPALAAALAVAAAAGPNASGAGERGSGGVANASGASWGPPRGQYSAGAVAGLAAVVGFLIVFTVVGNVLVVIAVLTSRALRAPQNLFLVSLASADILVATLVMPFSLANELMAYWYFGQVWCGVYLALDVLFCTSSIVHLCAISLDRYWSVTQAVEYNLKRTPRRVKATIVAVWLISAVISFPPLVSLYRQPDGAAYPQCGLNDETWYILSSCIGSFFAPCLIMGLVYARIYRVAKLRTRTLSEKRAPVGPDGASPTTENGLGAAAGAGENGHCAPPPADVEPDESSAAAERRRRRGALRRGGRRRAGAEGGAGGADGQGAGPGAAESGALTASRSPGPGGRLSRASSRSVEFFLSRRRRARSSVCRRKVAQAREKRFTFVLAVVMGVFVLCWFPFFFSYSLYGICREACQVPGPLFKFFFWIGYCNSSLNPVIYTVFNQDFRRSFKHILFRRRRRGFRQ
# [7] = target: T4, Alpha-2A adrenergic receptor; experiment: Agonist activity at human alpha2A adrenoceptor expressed in CHO-K1 cells after 30 mins by [35S]GTPgammaS binding assay; assay type: functional, cell-based
# In short: (§3)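 Membranes from CHO cells stably expressing human α2A-AR (5 µg protein) were incubated with 7 or 8 serial dilutions of compound and 0.1 nM [35S]GTPγS. Buffer: 25 mM Tris, 1 mM EDTA, 5 mM MgCl2, 20 mM NaCl, 1 µM GDP, 1 mM DTT, 30 µM ascorbic acid, pH 7.4. Incubation 30 min at RT, then vacuum filtration and scintillation counting. Run in duplicate, at least 3 repeats.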
# [8] = target: T6, Alpha-2A adrenergic receptor (Homo sapiens) (UniProt P08913); experiment: Intrinsic activity at human alpha2A adrenoceptor expressed in CHO-K1 cells after 30 mins by [35S]GTPgammaS binding assay relative to norepinephrine; assay type: functional, cell-based; in short: as §3
# T6 sequence (whole entry): T4 sequence (P08913 whole entry)
SMILES,Ki [1] [µM],Ki [2] [µM],Ki [3] [µM],IC50 (Nischarin) [µM],Ki [4] [µM],Ki [5] [µM],Ki [6] [µM],EC50 [7] [µM],Intrinsic activity [8] [%]
Fc1c(F)c(F)c2c(cnn2N=C2NCCN2)c1F,19.793,3.717,22.7,5.83,–,–,–,–,–
Fc1cccc2c1cnn2CC1=NCCN1,0.5347,0.1873,0.0219,1.77,–,–,–,–,–
c1ccc2c(c1)cnn2N=C1NCCN1 [MARSANIDINE],–,0.01405,16.9,–,0.079,0.052,0.64,0.0933,14
Fc1cccc2c1cnn2N=C1NCCN1,3.807,0.416,6.18,14.8,–,–,–,–,–
